GASC1 inh: inhibitors of GASC-1 (KDM4C) histone demethylase, primary screen, biochemical, single concentration HTS | hit rate 0.15% among 96,000 | GST-KDM4C 2-372, H3K9me3 peptide, LANCE TR-FRET | inhibition, % at 12.5 µM;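 active = mean replicate inhibition above about 25%, with at least 55% of replicates also reaching it, limit read from the data, passing the limit was not always enough; inconclusive = only one of those two conditions met; inactive = neither condition met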
Target sequence (Q9H3R0 2-372 limits assumed): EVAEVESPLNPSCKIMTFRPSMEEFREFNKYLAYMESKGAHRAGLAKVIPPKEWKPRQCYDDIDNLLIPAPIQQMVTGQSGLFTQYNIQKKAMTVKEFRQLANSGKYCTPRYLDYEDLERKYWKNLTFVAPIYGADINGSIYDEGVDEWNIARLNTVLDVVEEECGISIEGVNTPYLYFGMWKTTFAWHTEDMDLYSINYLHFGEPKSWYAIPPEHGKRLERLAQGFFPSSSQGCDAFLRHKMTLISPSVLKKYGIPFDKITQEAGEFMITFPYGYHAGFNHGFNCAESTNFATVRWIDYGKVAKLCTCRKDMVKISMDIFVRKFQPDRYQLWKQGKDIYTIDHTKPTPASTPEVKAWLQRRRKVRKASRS
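Assay system: GST-GASC-1 enzyme fragment 2-372 | Amount: 10 nM enzyme | Medium: HEPES buffer, pH 7.5, plus ascorbate | Reagent: H3K9me3 peptide substrate, Fe(II), 2-oxoglutarate | Doses: Single-point compound screen | Incubation: 30 min demethylation and 1 h detection at room temperature | Measured by: LANCE TR-FRET, excitation 340 nm, emissions 618 and 671 nm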
T cruzi growth-1: T. cruzi intracellular proliferation inhibitors, primary screen, cell-based, beta-gal Tulahuen parasites, NIH3T3 host, luminescence | AID 624255, 2012 | T. cruzi beta-gal in NIH3T3, GalScreen luminescence, 90 h | inhibition, % at 8.34 µM | hit rate 5.9% among 77,000;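 active = mean inhibition above about 93%, with at least 55% of replicates each passing it, limit read from the data, passing the limit was not always enough; inconclusive = only one of those two conditions holds; inactive = neither condition holds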
IDH1 R132H inh: inhibitors of IDH1 R132H reductase, primary screen, biochemical, plate reader, single point. diaphorase/resazurin fluorescence, 60 min. inhibition, % at 10 µM. hit rate 0.18% among 70,000; in the data active = inhibition above about 34%; inconclusive = no clear call, values can overlap the other calls; inactive = below about 11%
Target sequence (O75874 whole entry R132H): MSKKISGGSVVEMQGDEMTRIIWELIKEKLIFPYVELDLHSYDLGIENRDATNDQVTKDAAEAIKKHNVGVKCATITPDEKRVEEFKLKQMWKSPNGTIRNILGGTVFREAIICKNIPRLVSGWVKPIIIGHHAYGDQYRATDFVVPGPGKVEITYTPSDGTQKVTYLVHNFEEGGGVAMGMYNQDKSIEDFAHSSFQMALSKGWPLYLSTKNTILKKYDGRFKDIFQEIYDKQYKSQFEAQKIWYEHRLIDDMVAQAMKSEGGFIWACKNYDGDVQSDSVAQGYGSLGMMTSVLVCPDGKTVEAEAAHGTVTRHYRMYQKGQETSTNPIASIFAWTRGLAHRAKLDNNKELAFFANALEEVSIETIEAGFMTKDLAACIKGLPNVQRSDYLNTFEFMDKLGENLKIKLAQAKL
T cruzi growth-2: T. cruzi intracellular proliferation inhibitors, confirmation, cell-based, NIH3T3 host, beta-gal parasite, luminescence, cherry-pick | shares compounds with T cruzi growth-1 | T. cruzi beta-gal in NIH3T3, GalScreen luminescence, 90 h | inhibition, % at 8.35 µM | hit rate 72% among 5,600;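 active = mean replicate inhibition above about 95% and at least 55% of replicates individually reaching it, limit read from the data; inconclusive = only one of the two criteria is met; inactive = neither criterion is met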
T cruzi growth-3: inhibitors of intracellular T. cruzi replication, confirmation, NIH3T3 host cells, beta-gal parasites, cherry-pick, set 2. shares compounds with T cruzi growth-1. T. cruzi beta-gal in NIH3T3, GalScreen luminescence, 90 h. inhibition, % at 2.09 µM. hit rate 21% among 5,600;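 active = mean inhibition above about 95%, with at least 55% of replicates also reaching it, limit read from the data; inconclusive = meets just one of the two conditions; inactive = meets neither condition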
NIH3T3 tox: cytotoxicity in mouse NIH/3T3 fibroblasts, confirmation, cytotoxicity control for T. cruzi proliferation inhibitor project, cell-based, cherry-pick, single point. shares compounds with T cruzi growth-1. NIH/3T3 viability, CellTiter-Glo ATP luminescence, 90 h. cytotoxicity (signal decrease), % at 8.35 µM. hit rate 14% among 5,600. AID 651742, 2012;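 active = mean signal decrease across replicates above about 35% based on untreated-well scatter, with enough replicates individually passing, limit read from the data; inconclusive = no rule stated though some were filed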
3T3 cytotox 2: NIH/3T3 fibroblast cytotoxicity, confirmation, cytotoxicity control, cell-based, cherry-pick, single point, set 2; shares compounds with T cruzi growth-1; NIH/3T3 viability, CellTiter-Glo ATP luminescence, 90 h; inhibition, % at 24.9 µM; hit rate 56% among 5,600;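 active = mean loss of cell viability signal at or above a set limit, and enough replicates individually reaching it; inconclusive = meets only the mean limit or only the replicate share; inactive = meets neither condition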
Of the large screens only hits and unclear results are named; the others gave an inactive call (follow-up assays come after a bar, where shown). Shown is part of a subset that was picked to be rich in hits.

COc1cccc2cc(-c3nnc(SCC(=O)Nc4cccc(SC)c4)n3C)oc12	none (no result: GASC1 inh, T cruzi growth-1)
COc1ccccc1NC(=O)CNS(=O)(=O)c1ccc(C(C)(C)C)cc1	none (no result: GASC1 inh, T cruzi growth-1)
C[C@H](CO)N1C[C@H](C)[C@H](CN(C)Cc2ccc(Cl)c(Cl)c2)Oc2c(NC(=O)c3nc4ccccc4s3)cccc2C1=O	none
Cc1ccc(-c2nc3ccccc3s2)cc1NC(=O)COc1cccc(C)c1C	none (no result: GASC1 inh, T cruzi growth-1)
Cc1ccccc1-c1ccc([C@H]2[C@H]3CN(C(=O)CN4CCOCC4)CCCCN3[C@H]2CO)cc1	none (no result: IDH1 R132H inh)
O=C(C[C@@H]1C[C@H]2c3cc(NC(=O)Nc4ccccc4F)ccc3O[C@H]2[C@H](CO)O1)NCc1ccc(Oc2ccccc2)cc1	T cruzi growth-1 106 | T cruzi growth-2 inactive | T cruzi growth-3 inactive | NIH3T3 tox inactive | 3T3 cytotox 2 78
C[C@@H]1CN([C@@H](C)CO)S(=O)(=O)c2ccc(-c3ccccc3)cc2O[C@@H]1CN(C)Cc1cccc(F)c1	T cruzi growth-1 123 (no result: IDH1 R132H inh) | T cruzi growth-2 inactive | T cruzi growth-3 112 | NIH3T3 tox inactive | 3T3 cytotox 2 107
NC(=O)CSCC(=O)Nc1ccc(Br)cc1	none (no result: GASC1 inh, T cruzi growth-1)
C[C@H](CCC(=O)O)[C@H]1CCC2[C@@H]3CC[C@@H]4C[C@H](O)CC[C@]4(C)C3C=C[C@@]21C (stereo not given in full)	none (no result: GASC1 inh, T cruzi growth-1)
CC(=O)Nc1cccc(NC(=O)c2cc(-c3ccccn3)nc3ccc(Br)cc23)c1	none (no result: GASC1 inh, T cruzi growth-1)
CNC(=O)C(C)N(c1cc(C)cc(C)c1)S(C)(=O)=O (stereo not given)	none (no result: GASC1 inh, T cruzi growth-1)
Cc1nnc(SCC(=O)n2c3c(c4ccccc42)CCCC3)n1C	none (no result: GASC1 inh, T cruzi growth-1)
O=[N+]([O-])c1ccccc1S(=O)(=O)NCCOc1ccc(Cl)cc1	none (no result: GASC1 inh, T cruzi growth-1)
C[C@@H]1CCCCO[C@@H](CN(C)C(=O)Nc2ccccc2)[C@@H](C)CN([C@H](C)CO)C(=O)c2cc(NC(=O)NC3CCCCC3)ccc2O1	none
O=S(=O)(c1cccs1)N1CCCCN2[C@H](CO)[C@H](c3ccc(C4=CCCCC4)cc3)[C@@H]2C1	T cruzi growth-1 118 (no result: GASC1 inh, IDH1 R132H inh) | T cruzi growth-2 101 | T cruzi growth-3 inactive | NIH3T3 tox inactive | 3T3 cytotox 2 51
Cc1ccccc1NC(=O)CSC1CC(=O)N(c2ccc(F)cc2)C1=O (stereo not given)	none (no result: GASC1 inh, T cruzi growth-1)
CC(=O)N(C)C[C@@H]1Oc2cc(C#CCN(C)C)ccc2S(=O)(=O)N([C@H](C)CO)C[C@H]1C	none
CO[C@H]1CN(C)C(=O)c2cc(NS(=O)(=O)c3cccc(F)c3)ccc2OC[C@H](C)N(Cc2cc(F)ccc2F)C[C@@H]1C	T cruzi growth-1 112 | T cruzi growth-2 105 | T cruzi growth-3 inactive | NIH3T3 tox inactive | 3T3 cytotox 2 inactive
CC(=O)OC1CC2(C)C3CC=C4C(CC(O)C(O)C4(C)C)C3(C)CCC2(C)C1C(C)(O)C(=O)CCC(C)(C)O (stereo not given)	none (no result: GASC1 inh, T cruzi growth-1)
CNC[C@H]1OCCCC[C@H](C)Oc2ccc(NC(=O)CCC(F)(F)F)cc2C(=O)N([C@H](C)CO)C[C@@H]1C	none (no result: IDH1 R132H inh)
CN1c2ccc(-c3ccccc3F)cc2[C@@H]2[C@@H](CCN2C(=O)Cc2ccccn2)[C@@H]1CO	T cruzi growth-1 104 (no result: IDH1 R132H inh) | T cruzi growth-2 101 | T cruzi growth-3 inactive | NIH3T3 tox inactive | 3T3 cytotox 2 inactive
COc1ccc(C(=O)NCC(=O)Nc2ccccc2C(F)(F)F)cc1OC	none (no result: GASC1 inh, T cruzi growth-1)
C[C@@H]1CN([C@H](C)CO)C(=O)c2cccc(NC(=O)c3ccncc3)c2O[C@H]1CN(C)Cc1ccc2c(c1)OCO2	T cruzi growth-1 98 | T cruzi growth-2 inactive | T cruzi growth-3 inactive | NIH3T3 tox inactive | 3T3 cytotox 2 inactive
C[C@H]1CN([C@@H](C)CO)C(=O)c2c(c3ccccc3n2C)-c2ccccc2CO[C@@H]1CN(C)C	none
CN1C(=O)c2cc(NC(=O)c3cccc(Cl)c3)ccc2OC[C@@H]2O[C@@H](CC(=O)NC3CCCCC3)CC[C@H]21	T cruzi growth-1 96 (no result: IDH1 R132H inh) | T cruzi growth-2 inconclusive | T cruzi growth-3 inactive | NIH3T3 tox inactive | 3T3 cytotox 2 inconclusive
C[C@H](CO)N1C[C@H](C)[C@H](CN(C)S(=O)(=O)c2ccc(Cl)cc2)OCCCC[C@H](C)Oc2ccc(NS(=O)(=O)c3ccc(F)cc3)cc2C1=O	none
CCOC(=O)c1cc(NC(=O)CN2C(=O)COc3ccc(Cl)cc32)ccc1Cl	none (no result: GASC1 inh, T cruzi growth-1)
C[C@@H]1CN([C@H](C)CO)C(=O)c2cccc(NC(=O)Nc3ccc(F)cc3)c2O[C@H]1CN(C)Cc1ccc(Oc2ccccc2)cc1	T cruzi growth-1 115.5 (no result: IDH1 R132H inh) | T cruzi growth-2 100.8 | T cruzi growth-3 inactive | NIH3T3 tox inactive | 3T3 cytotox 2 45.8
C[C@H](CO)N1C[C@H](C)[C@H](CN(C)CC2CC2)Oc2c(NC(=O)Nc3ccc(C(F)(F)F)cc3)cccc2C1=O	T cruzi growth-1 118 | T cruzi growth-2 101 | T cruzi growth-3 100 | NIH3T3 tox inactive | 3T3 cytotox 2 inactive
Cc1noc(C)c1NC(=O)Nc1ccc2c(c1)C(=O)N([C@@H](C)CO)C[C@H](C)[C@@H](CN(C)S(=O)(=O)c1ccc(Cl)cc1)OCCCC[C@@H](C)O2	T cruzi growth-1 99 (no result: IDH1 R132H inh) | T cruzi growth-2 inactive | T cruzi growth-3 inactive | NIH3T3 tox inactive | 3T3 cytotox 2 inactive
O=S(=O)(c1cccs1)N1CCCCN2[C@H](CO)[C@H](c3ccc(-c4ccccc4)cc3)[C@@H]2C1	T cruzi growth-1 inconclusive (no result: IDH1 R132H inh) | T cruzi growth-2 107 | T cruzi growth-3 inactive | NIH3T3 tox inactive | 3T3 cytotox 2 inactive
COc1ccc(S(=O)(=O)N(C)C[C@@H]2OCCCC[C@H](C)Oc3ccc(NC(=O)C4CCCCC4)cc3C(=O)N([C@@H](C)CO)C[C@H]2C)cc1	none (no result: IDH1 R132H inh)
Cc1cc(C)cc(NC(=O)CSc2nnc(-c3ccncc3)n2C)c1	none (no result: GASC1 inh, T cruzi growth-1)
C[C@H](CO)N1C[C@H](C)[C@H](CN(C)S(C)(=O)=O)Oc2cc(C#Cc3ccc(F)cc3)ccc2S1(=O)=O	T cruzi growth-1 115 | T cruzi growth-2 103 | T cruzi growth-3 inactive | NIH3T3 tox inactive | 3T3 cytotox 2 51
Cc1noc(C)c1NC(=O)Nc1ccc2c(c1)C(=O)N([C@H](C)CO)C[C@H](C)[C@@H](CN(C)S(=O)(=O)c1ccc(Cl)cc1)OCCCC[C@@H](C)O2	none (no result: GASC1 inh)
Cc1ccc(S(=O)(=O)N2C(=O)CCC2C(=O)Nc2ccc(Cl)c(Cl)c2)cc1 (stereo not given)	none (no result: GASC1 inh, T cruzi growth-1)
O=C(Nc1ccc(I)cc1C(=O)NCC1CCCO1)c1cccnc1 (stereo not given)	none (no result: GASC1 inh, T cruzi growth-1)
COc1ccc(C)cc1NC(=O)CSc1n[nH]c(-c2ccc(Cl)cc2)n1	none (no result: GASC1 inh, T cruzi growth-1)
COc1ccc(NC(=O)Nc2ccc3c(c2)C(=O)N([C@H](C)CO)C[C@@H](C)[C@@H](CN(C)S(=O)(=O)c2cccs2)OCCCC[C@@H](C)O3)cc1	none (no result: T cruzi growth-1)

Compound activity from PubChem BioAssay.
